# Assay outcomes as filed in PubChem.
# KCNQ1 act: potentiators or activators of KCNQ1 channel, primary screen, cell-based, thallium flux, high-throughput | CHO-K1 KCNQ1, thallium flux FluxOR fluorescence; active compounds read high | AID 2648, 2010 | B-score at 10 µM | Potassium voltage-gated channel subfamily KQT member 1 (Homo sapiens), P51787 | 310,000 compounds, 0.35% hits;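 active means fluorescence ratio B-score, a plate-corrected score, at least three library SD, with initial intensity B-score within 5 SD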
# Target sequence (P51787 whole entry, looked up): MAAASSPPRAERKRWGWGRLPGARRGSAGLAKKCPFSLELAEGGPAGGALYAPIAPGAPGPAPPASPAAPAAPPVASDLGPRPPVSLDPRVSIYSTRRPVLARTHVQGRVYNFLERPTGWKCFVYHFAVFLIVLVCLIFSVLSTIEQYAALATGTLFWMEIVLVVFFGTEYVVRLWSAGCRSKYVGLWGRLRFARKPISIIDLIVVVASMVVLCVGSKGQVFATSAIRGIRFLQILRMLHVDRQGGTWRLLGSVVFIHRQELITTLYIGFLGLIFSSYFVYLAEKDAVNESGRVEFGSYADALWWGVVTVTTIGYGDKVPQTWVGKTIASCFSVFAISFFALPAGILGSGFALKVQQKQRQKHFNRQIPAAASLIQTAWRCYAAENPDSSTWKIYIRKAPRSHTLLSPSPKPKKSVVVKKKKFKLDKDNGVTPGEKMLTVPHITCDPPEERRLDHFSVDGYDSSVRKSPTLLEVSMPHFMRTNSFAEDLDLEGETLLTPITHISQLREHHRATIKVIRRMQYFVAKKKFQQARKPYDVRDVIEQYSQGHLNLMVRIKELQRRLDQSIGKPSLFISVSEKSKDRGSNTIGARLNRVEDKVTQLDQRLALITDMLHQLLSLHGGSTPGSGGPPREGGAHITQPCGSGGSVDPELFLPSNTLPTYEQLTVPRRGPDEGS
#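 Doses: Single concentration per compound, DMSO matched to controls | Test system: KCNQ1-transfected CHO-K1 cells | Timing: 90 min dye loading and 20 min compound exposure, both at room temperature | Measured by: Kinetic FluxOR thallium fluorescence, 10-s 1-Hz baseline, 110-s post-stimulus read | Medium: Assay buffer with matched DMSO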
# KCNK3 block: human KCNK3 channel inhibitors, primary screen, CHO cells, FluxOR thallium flux, B-score. Potassium channel subfamily K member 3 (Homo sapiens), O14649. FluxOR fluorescence; active compounds read low. B-score at 10 µM. 340,000 compounds, 0.84% hits. AID 602410, 2012;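 active means B-score under library mean minus 4 SD, starting fluorescence ratio at most library mean plus 5 SD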;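 further: more negative B-score means stronger inhibition of thallium flux through KCNK3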
# hERG rescue: hERG rescue from dofetilide block, primary screen, cell-based, CHO-hERG, FluxOR thallium flux, dofetilide IC70. dofetilide IC70 present. activation (rescue from dofetilide block), less the hit threshold, % at 10 µM. 310,000 compounds, 0.51% hits;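 active means activation above the mean of controls blocked by dofetilide plus 5 SD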;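 further: thallium influx through hERG after potassium depolarization seen as dye fluorescence rise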
# KCC2 mod: KCC2 cotransporter modulators, thallium flux, primary screen, cell-based, HEK293 KCC2, FluoZin-2 fluorescence, MLSMR. Solute carrier family 12 member 5 (Homo sapiens), Q9H2X9. KCC2 cells, thallium flux FluoZin-2 fluorescence. B-score of Tl+ flux slope (higher = more flux/activation; lower = inhibition) at 10 µM. 190,000 compounds, 2.2% hits. AID 1456, 2008;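 active means thallium flux slope and its plate-corrected score both differing from the plate sample mean at a set confidence after two filtering rounds, in either direction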;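 further: slope of fluorescence scaled to starting intensity during 10 to 20 s after thallium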
# KCNQ1 inh: inhibitors of human KCNQ1 channel, primary screen, cell-based, thallium flux, high-throughput. AID 2642, 2010. B-score at 10 µM. CHO-K1 KCNQ1, FluxOR thallium flux fluorescence; active compounds read high. Potassium voltage-gated channel subfamily KQT member 1 (Homo sapiens), P51787. 310,000 compounds, 1.3% hits;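 active means compounds whose thallium flux B-score, printed positive for inhibition, exceeds three library SD while starting fluorescence stays within three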;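 further: channel opened by potassium depolarization with thallium stimulus after 20 min compound exposure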
# KCNK9 inh: KCNK9 potassium channel inhibitors, primary screen, HEK293 cells, thallium flux; 310,000 compounds, 1.2% hits; FluxOR thallium flux fluorescence; active compounds read low; B-score at 10 µM; Potassium channel subfamily K member 9 (Homo sapiens), Q9NPC2;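 active means ratio B-score over 3 SD below the library mean, with starting fluorescence within 5 SD of its mean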;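 further: negative B-score means less thallium flux so channel inhibition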
# KCNK9 block conf: KCNK9 potassium channel inhibitors, confirmation, HEK293 cells, thallium flux, duplicate; shares compounds with KCNK9 inh; FluxOR thallium flux fluorescence; inhibition, % at 10 µM; 4,900 compounds, 43% hits;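 active means thallium signal inhibited by more than 5 SD of the compound-free buffer control wells, on both duplicate plates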;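 further: 0% = assay buffer control wells without compound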
# Kir2-1 spec: mouse Kir2.1 channel inhibition, confirmation, selectivity assay for KCNK9 modulator project, cell-based, HEK293, thallium flux; Kir2.1 cells, FluxOR thallium flux fluorescence; inhibition, % at 10 µM; 4,900 compounds, 4% hits; shares compounds with KCNK9 inh; AID 492993, 2010;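 active means thallium signal drop more than 5 SD beyond the mean of the no-compound control wells, seen in both duplicate plates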;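 further: signal is fluorescence rise after thallium addition divided by baseline fluorescence; plate controls were assay buffer only for no effect and full block by chlorpromazine control for full effect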
# KCNK9 uninduced: thallium flux in non-induced HEK293 cells, confirmation, counter-screen for KCNK9 inhibitor project, cell-based, second counter screen, non-induced KCNK9-HEK293; shares compounds with KCNK9 inh; FluxOR thallium flux; inhibition, % at 10 µM; 4,900 compounds, 40% hits; AID 492997, 2010;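 active means thallium signal drop beyond 5 SD of the untreated control mean, on both duplicate plates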;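 further: plate controls were buffer only IC0 wells for no effect and SID17386958 at its maximal inhibitory level for full effect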
# Numbers without * were called inactive; i = inactive; . = no result given. Most compounds without a hit are left out; they make up all but 4.1% or so of the library.
SMILES,KCNQ1 act,KCNK3 block,hERG rescue,KCC2 mod,KCNQ1 inh,KCNK9 inh,KCNK9 block conf,Kir2-1 spec,KCNK9 uninduced
COc1cc2c(cc1OC)C(=O)CCC2,.,i,.,.,.,.,.,.,.
O=C(Nc1cc2c(cc1C(=O)O)OCCCO2)c1ccc(F)cc1F,i,i,-3,.,i,i,.,.,.
COc1cc(-c2nc(C(=O)NCC3CCCO3)cc3c2[nH]c2ccccc23)cc(OC)c1OC (stereo not given),i,i,-30,.,i,i,.,.,.
Cc1ccc2c(c1)N(C(=O)CCC(=O)Nc1ccccc1Br)CC(C)O2 (stereo not given),i,i,-8,.,i,i,i,i,i
COc1ccc(NC(=O)c2oc3ccccc3c2NC(=O)c2ccco2)cc1,i,i,-1,0.0035,i,-9.1*,i,i,i
O=C(O)C1(c2ccccc2)CCN(S(=O)(=O)c2ccccc2)CC1,i,i,1,.,i,i,.,.,.
O=C(NCC1CC1)C1(C(F)(F)F)CC(CCc2ccccc2)CCCO1 (stereo not given),i,i,-8,.,i,i,i,i,i
CCC(Sc1ccccn1)C(=O)Nc1cccc([N+](=O)[O-])c1 (stereo not given),i,i,-13,-0.26,i,-8.6*,30%*,i,26%*
COc1cc(/C=N/Nc2ccccc2)ccc1O,i,i,-9,.,i,i,.,.,.
O=C1c2ccccc2C(=O)N1Cc1nc(-c2ccncc2)no1,i,i,-7,-0.33,i,i,.,.,.
CN(C)CC/C=C1/c2ccccc2Sc2ccc(Cl)cc21,i,i,-12,1.1,i,i,i,i,i
CCS(=O)(=O)c1cc([N+](=O)[O-])c(Sc2ccccc2NC(C)=O)s1,i,i,-3,0.83,i,i,.,.,.
Cc1ccc(C(=O)NC(=S)Nc2ccc(Oc3ccc(Cl)cc3)cc2)cc1,i,i,-2,1.9,i,i,.,.,.
Cc1ccc(NC(=S)NC(=O)c2ccc(-c3ccc(Cl)cc3)o2)c(O)c1,i,i,-9,0.96,i,i,.,.,.
Cc1ccnc(NC(=O)c2cccc(NC(=O)CC3SC(N4CCCCC4)=NC3=O)c2)c1 (stereo not given),.,i,.,.,.,.,.,.,.
CC(C)(C)NC(=O)Cn1nc(C(F)(F)F)c2c1CCCC2,i,i,-5,-0.0072,i,i,i,i,i
CC(C)[C@H](NC(=O)OCc1ccccc1)C(=O)OCC(=O)Nc1ccc(N2CCOCC2)cc1,i,i,-18,.,i,i,.,.,.
Cc1ccccc1Cn1c(=N)n(CC(O)c2ccco2)c2ccccc21 (stereo not given),i,i,-13,.,i,i,.,.,.
C/C(=N\NC(=O)c1nn(C)c(C)c1Br)c1ccc(NC(=O)C2CCCC2)cc1,i,i,-7,.,i,-12*,68%*,i,i
Cc1cccc(C(=O)N2CCCC(Nc3ccc(F)c(F)c3)C2)n1 (stereo not given),i,i,-13,.,i,i,.,.,.
Cc1ccc(S(=O)(=O)N2CCOCC2)cc1NC(=O)Nc1ccc([N+](=O)[O-])cc1,.,i,.,.,.,.,.,.,.
O=C1/C(=C/c2cccnc2)CC/C1=C\c1cccnc1,i,i,-15,-0.17,i,i,.,.,.
COc1nc(NCCc2ccc(OC)c(OC)c2)nc(Nc2ccccc2)n1,i,i,-6,.,i,i,.,.,.
Cc1ccc(S(=O)(=O)/N=C(/Nc2c(C)cccc2C)c2ccccc2)cc1,.,i,.,.,.,.,.,.,.
Cc1ccc(Cl)cc1N1CCN(CC(=O)NC2CCCc3ccccc32)CC1 (stereo not given),i,i,-5,-0.065,i,i,i,i,i
SMILES,KCNQ1 act,KCNK3 block,hERG rescue,KCC2 mod,KCNQ1 inh,KCNK9 inh,KCNK9 block conf,Kir2-1 spec,KCNK9 uninduced
CCCCCCNC(=O)c1cccc(-c2ccc(C)c3ccccc23)n1,i,i,-11,0.82,i,i,i,i,i
O=C(NNCc1ccccc1)c1ccccn1,.,i,.,.,.,.,.,.,.
COc1ccc(C)cc1NC1=C(Cl)C(=O)N(C2CCCCC2)C1=O,i,i,-10,-0.92,i,-17*,64%*,i,44%*
O=C1/C(=C\c2c(NCCOCCO)nc3ccccn3c2=O)SC(=S)N1Cc1ccco1,i,i,-10,.,i,i,.,.,.
Cc1cccc2sc(NNC(=O)c3cc(=O)c4ccccc4o3)nc12,i,i,-16,-1.3,i,i,i,i,i
O=C(OCC#CCSc1nnc(-c2cccc3ccccc23)o1)c1cccc2[nH]ccc12,.,i,.,.,.,.,.,.,.
COC(CNC(=O)c1cccnc1)OC,i,i,-8,.,i,i,.,.,.
C/C(=N\NC(=O)c1cccc(O)c1)c1ccc(NC(=O)Cc2ccccc2)cc1,i,i,-4,.,i,i,.,.,.
CC(C)CNC(=O)N1c2ccccc2Sc2ccccc21,i,i,-12,-1.8,i,i,i,i,i
Cc1cccc2nc(-c3ccccc3)nc(N3CCC(O)(c4ccc(Cl)cc4)CC3)c12,i,i,-5,0.69,i,-10*,61%*,i,32%*
